For experiment [1], the target named is T1, Ephrin type-B receptor 3 (Homo sapiens) (UniProt P54753).
T1 sequence (whole entry): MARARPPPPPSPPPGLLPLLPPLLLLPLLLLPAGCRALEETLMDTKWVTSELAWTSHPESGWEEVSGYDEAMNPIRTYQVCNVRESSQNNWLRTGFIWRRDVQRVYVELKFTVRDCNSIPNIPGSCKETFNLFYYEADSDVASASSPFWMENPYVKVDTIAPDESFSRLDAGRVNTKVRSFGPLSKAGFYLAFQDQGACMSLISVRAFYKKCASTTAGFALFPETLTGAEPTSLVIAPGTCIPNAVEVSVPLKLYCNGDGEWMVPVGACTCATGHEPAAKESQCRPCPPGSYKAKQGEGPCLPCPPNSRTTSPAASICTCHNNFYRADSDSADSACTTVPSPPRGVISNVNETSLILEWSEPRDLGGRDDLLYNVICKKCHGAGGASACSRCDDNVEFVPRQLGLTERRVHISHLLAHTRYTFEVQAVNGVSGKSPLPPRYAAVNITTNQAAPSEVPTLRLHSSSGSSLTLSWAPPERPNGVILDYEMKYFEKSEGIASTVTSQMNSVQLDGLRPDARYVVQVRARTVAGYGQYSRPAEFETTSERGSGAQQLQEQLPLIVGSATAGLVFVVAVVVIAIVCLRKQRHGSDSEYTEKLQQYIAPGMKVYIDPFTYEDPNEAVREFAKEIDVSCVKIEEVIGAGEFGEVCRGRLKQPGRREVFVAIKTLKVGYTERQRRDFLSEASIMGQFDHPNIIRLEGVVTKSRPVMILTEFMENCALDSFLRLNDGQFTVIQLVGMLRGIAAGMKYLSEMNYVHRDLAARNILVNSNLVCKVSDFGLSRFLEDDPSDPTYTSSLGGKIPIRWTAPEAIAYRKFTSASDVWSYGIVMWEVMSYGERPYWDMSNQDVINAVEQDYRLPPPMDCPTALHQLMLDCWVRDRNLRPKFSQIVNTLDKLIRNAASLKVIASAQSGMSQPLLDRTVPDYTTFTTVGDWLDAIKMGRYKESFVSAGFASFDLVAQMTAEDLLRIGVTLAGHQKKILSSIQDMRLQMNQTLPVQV
Nature of the experiment: Competitive binding affinity to EPHB3 (unknown origin) at 10 uM in presence of ATP relative to control. In outline:
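In vitro ATP-site competition binding assay, part of profiling against a diverse panel of 128 kinases. Each compound was tested at a single concentration of 10 µM. Kinome selectivity was summarized as S15 selectivity scores.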

Experiment [2] has as its target Ribosomal protein S6 kinase alpha-4 (Homo sapiens) (UniProt O75676). Nature of the experiment: Competitive binding affinity to RPS6KA4 kinase domain 1 (unknown origin) at 10 uM in presence of ATP relative to control.
In experiment [3] the test system is Tyrosine-protein kinase ABL1 (Homo sapiens), P00519 [Q252H]. Briefly: Competitive binding affinity to ABL1 Q252H mutant (unknown origin) at 10 uM in presence of ATP relative to control.
The target in experiment [4] is T2, Muscle, skeletal receptor tyrosine-protein kinase (Homo sapiens) (UniProt O15146).
T2 sequence (whole entry): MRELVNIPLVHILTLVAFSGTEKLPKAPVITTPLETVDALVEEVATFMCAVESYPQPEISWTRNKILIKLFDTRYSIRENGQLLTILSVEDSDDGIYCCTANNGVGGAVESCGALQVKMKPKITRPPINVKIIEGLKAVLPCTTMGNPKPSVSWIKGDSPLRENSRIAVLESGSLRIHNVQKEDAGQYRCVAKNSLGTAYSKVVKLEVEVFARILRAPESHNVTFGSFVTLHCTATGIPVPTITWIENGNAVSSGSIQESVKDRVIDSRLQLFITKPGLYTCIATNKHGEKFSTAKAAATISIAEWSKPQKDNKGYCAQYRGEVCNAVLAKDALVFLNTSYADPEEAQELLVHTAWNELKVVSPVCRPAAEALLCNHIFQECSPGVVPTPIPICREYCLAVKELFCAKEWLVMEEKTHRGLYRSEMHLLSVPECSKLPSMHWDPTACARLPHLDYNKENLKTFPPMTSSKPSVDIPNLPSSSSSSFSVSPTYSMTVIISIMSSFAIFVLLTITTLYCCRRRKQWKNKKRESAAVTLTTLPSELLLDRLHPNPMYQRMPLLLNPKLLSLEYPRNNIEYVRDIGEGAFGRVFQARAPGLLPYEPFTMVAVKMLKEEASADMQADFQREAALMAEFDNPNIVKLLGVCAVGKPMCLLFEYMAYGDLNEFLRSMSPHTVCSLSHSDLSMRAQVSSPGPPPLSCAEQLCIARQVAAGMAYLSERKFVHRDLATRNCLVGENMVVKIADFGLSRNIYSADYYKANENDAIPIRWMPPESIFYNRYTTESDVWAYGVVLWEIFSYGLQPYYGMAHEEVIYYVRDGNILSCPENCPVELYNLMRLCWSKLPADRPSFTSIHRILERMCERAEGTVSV
Nature of the experiment: Competitive binding affinity to MUSK (unknown origin) at 10 uM in presence of ATP relative to control. In outline:
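In vitro ATP-site competition binding assay across a diverse panel of 128 kinases, with compound tested at a single concentration. Kinase selectivity scores (S15) were calculated from the panel profiles.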

In experiment [5] the test system is Tyrosine-protein kinase ABL1 (Homo sapiens), P00519 [E255K]. Briefly: Competitive binding affinity to ABL1 E255K mutant (unknown origin) at 10 uM in presence of ATP relative to control.
Experiment [6] has as its target SRSF protein kinase 1 (Homo sapiens) (UniProt Q96SB4). Briefly: Competitive binding affinity to SRPK1 (unknown origin) at 10 uM in presence of ATP relative to control.
Experiment [7] has as its target Protein kinase C eta type (Homo sapiens) (UniProt P24723). Briefly: Competitive binding affinity to PRKCH (unknown origin) at 10 uM in presence of ATP relative to control.
The test system of experiment [8] is Proto-oncogene tyrosine-protein kinase receptor Ret (Homo sapiens), P07949 [M918T]. Briefly: Competitive binding affinity to RET M918T mutant (unknown origin) at 10 uM in presence of ATP relative to control.
Sequence of Proto-oncogene tyrosine-protein kinase receptor Ret (Homo sapiens), P07949 [M918T] (P07949 whole entry M918T): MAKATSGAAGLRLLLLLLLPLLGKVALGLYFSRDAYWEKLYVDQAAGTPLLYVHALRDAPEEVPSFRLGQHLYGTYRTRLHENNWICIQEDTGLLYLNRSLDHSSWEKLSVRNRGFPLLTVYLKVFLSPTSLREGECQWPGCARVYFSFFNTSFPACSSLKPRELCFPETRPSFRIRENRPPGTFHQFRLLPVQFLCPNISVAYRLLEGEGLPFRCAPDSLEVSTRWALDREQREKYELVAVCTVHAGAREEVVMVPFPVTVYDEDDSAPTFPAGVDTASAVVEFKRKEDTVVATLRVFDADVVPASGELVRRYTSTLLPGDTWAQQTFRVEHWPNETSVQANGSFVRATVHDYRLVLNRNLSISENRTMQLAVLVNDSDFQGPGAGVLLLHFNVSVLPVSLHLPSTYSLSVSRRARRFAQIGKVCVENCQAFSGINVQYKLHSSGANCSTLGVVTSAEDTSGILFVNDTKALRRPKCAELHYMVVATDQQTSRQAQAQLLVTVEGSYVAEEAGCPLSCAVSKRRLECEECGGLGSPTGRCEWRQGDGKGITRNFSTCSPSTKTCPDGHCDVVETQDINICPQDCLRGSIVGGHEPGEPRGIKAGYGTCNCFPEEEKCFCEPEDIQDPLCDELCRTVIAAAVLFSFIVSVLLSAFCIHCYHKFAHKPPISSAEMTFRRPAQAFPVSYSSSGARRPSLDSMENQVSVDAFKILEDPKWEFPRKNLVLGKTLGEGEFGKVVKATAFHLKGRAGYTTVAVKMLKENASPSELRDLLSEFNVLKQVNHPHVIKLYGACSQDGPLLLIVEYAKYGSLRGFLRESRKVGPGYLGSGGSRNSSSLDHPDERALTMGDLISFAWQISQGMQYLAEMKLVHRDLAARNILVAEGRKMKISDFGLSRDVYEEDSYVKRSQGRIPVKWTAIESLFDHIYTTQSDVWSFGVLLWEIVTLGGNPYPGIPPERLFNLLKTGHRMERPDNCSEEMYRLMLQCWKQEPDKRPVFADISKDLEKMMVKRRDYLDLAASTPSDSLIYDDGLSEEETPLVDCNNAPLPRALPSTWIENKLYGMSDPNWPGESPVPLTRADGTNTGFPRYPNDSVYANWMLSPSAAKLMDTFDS
The target in experiment [9] is Myosin-IIIa (Homo sapiens) (UniProt Q8NEV4). Briefly: Competitive binding affinity to MYO3A (unknown origin) at 10 uM in presence of ATP relative to control.
Sequence of Myosin-IIIa (Homo sapiens) (Q8NEV4 whole entry): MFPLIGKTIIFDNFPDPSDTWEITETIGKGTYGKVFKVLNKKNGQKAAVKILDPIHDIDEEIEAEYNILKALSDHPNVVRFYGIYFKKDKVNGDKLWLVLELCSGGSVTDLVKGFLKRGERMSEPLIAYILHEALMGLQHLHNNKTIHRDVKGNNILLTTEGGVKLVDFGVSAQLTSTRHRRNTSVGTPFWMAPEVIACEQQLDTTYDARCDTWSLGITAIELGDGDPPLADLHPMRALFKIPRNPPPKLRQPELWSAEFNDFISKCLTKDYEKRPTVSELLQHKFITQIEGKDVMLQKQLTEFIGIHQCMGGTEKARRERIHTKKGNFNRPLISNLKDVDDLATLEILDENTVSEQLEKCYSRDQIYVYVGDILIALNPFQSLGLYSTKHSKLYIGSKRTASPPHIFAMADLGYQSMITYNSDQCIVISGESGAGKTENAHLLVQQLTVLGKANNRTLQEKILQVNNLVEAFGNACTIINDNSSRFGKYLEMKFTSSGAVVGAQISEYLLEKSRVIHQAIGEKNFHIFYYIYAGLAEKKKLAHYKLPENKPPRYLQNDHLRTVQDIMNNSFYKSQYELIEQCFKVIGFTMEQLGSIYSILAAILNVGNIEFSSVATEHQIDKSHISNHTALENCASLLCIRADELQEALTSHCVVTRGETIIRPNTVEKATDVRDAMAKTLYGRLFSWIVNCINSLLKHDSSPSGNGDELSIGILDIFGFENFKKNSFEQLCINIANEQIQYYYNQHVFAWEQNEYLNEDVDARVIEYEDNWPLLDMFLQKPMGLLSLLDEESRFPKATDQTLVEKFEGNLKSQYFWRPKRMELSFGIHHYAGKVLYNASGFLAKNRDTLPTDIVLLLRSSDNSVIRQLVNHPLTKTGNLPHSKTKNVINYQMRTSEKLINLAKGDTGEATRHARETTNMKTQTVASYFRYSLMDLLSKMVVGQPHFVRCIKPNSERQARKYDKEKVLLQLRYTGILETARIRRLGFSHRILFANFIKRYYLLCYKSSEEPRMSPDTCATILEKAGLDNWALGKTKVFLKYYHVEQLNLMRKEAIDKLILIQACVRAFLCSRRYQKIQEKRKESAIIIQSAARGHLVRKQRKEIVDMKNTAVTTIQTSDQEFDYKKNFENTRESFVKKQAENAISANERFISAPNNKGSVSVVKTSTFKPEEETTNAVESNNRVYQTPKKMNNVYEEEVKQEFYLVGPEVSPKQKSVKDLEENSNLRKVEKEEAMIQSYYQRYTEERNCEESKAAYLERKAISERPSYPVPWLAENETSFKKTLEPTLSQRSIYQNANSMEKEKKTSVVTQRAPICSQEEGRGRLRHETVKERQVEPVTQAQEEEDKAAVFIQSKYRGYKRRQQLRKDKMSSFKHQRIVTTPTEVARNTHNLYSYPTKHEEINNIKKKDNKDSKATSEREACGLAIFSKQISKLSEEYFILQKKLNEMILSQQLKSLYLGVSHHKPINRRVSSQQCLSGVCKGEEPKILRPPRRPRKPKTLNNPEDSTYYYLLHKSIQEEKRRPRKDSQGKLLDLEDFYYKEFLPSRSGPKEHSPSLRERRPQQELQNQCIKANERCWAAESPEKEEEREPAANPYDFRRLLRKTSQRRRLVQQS
Experiment [10] deals with Glycogen synthase kinase-3 beta (Homo sapiens, UniProt P49841). Nature of the experiment: Competitive binding affinity to GSK3beta (unknown origin) at 10 uM in presence of ATP relative to control.
In experiment [11] the target is Cyclin-dependent kinase 14 (Homo sapiens) (UniProt O94921). Nature of the experiment: Competitive binding affinity to PFTK1 (unknown origin) at 10 uM in presence of ATP relative to control.
Sequence of Cyclin-dependent kinase 14 (Homo sapiens) (O94921 whole entry): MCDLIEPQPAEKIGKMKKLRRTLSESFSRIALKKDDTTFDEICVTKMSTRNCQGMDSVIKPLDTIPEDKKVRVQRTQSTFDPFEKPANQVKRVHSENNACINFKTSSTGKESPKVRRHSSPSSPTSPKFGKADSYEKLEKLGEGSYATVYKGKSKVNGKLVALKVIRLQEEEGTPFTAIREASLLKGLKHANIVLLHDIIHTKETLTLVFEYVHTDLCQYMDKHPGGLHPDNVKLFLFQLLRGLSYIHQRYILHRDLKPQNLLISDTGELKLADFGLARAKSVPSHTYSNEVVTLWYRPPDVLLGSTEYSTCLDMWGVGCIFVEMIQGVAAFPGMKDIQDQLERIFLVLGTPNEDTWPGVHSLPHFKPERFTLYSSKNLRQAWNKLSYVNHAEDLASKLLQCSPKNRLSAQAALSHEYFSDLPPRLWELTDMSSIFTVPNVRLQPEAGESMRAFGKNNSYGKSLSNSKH
Experiment [12] concerns the target Cyclin-dependent kinase 11B (Homo sapiens, UniProt P21127). Briefly: Competitive binding affinity to CDC2L1 (unknown origin) at 10 uM in presence of ATP relative to control. Put shortly:
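In vitro ATP-site competition binding format, run as one member of a diverse 128-kinase profiling panel. Each compound was tested at a single concentration across the whole panel.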

Bounds are passed on as bounds.

Sequence of Cyclin-dependent kinase 11B (P21127 whole entry): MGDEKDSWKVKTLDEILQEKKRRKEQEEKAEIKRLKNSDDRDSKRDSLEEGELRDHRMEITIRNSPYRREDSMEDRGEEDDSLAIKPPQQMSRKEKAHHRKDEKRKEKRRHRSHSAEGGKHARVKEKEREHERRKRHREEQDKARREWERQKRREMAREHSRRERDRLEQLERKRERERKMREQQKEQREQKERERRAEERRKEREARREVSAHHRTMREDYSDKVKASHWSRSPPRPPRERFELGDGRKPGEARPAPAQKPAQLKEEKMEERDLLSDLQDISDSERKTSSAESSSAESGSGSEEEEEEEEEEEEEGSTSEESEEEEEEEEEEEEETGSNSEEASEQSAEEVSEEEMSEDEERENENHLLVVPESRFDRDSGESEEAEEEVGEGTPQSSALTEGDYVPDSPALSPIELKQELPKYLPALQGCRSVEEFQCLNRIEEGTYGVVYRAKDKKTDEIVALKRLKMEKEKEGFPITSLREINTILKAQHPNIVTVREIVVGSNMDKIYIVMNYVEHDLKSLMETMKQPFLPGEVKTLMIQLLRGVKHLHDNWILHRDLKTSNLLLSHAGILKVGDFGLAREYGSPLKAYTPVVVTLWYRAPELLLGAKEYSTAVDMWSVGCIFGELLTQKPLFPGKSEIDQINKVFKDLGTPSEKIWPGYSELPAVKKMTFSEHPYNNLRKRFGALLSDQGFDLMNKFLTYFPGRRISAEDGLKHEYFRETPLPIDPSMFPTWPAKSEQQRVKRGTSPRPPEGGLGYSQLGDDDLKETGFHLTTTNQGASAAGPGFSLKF
Sequence of Ribosomal protein S6 kinase alpha-4 (Homo sapiens) (O75676 whole entry, looked up, the tested form may be a part): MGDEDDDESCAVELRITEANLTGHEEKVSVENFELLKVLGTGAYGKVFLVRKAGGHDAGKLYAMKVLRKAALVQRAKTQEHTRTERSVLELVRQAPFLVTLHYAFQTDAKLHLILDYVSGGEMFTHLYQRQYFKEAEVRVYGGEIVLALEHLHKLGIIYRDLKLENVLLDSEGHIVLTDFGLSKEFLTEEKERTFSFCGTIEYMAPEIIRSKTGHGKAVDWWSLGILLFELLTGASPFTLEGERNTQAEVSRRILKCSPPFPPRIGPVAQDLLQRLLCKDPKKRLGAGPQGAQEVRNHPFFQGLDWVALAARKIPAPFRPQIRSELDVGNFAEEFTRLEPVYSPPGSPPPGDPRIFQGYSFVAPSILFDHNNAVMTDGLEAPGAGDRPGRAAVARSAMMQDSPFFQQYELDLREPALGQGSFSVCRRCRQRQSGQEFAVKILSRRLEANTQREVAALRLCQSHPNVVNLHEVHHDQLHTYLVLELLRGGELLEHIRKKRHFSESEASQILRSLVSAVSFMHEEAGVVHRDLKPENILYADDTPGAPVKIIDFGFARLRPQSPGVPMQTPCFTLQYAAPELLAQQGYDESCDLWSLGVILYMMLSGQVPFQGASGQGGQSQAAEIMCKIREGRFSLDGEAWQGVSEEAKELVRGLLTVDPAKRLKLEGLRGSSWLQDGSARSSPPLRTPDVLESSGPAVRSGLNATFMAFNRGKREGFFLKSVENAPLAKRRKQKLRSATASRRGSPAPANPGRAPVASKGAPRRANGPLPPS

Regarding `O[C@H]1CC[C@H](Nc2nccc(-c3n[nH]c4ccccc34)n2)CC1`, the inhibition in experiment [1] was under 50%; in [2], 99%; in experiment [3], under 50%; in experiment [4] it was under 50%; in experiment [5], under 50%; in experiment [6], 100%. For the same compound, the inhibition in [7] was under 50%.

Consider `O[C@H]1CC[C@H](Nc2nccc(-n3ccc4ccccc43)n2)CC1`, for which the inhibition in experiment [1], in experiment [8], in experiment [9], in [2], in experiment [10] and in experiment [3] was under 50% each time. Further, the inhibition in [11] was under 50%; in [4] it was under 50%; in experiment [5], under 50%; in [12], 97%; in experiment [6], under 50%; in experiment [7], under 50%.

Take `O[C@H]1CC[C@H](Nc2nccc(-n3ncc4ccccc43)n2)CC1`: the inhibition was under 50% in experiment [1]; under 50% in experiment [8]; under 50% in experiment [9]; under 50% in [2]; 82% in [10]; under 50% in experiment [3]. Besides, the inhibition in experiment [11] was under 50%; in experiment [4] it was under 50%; in experiment [5] it was under 50%; in experiment [12] it was 97%; in experiment [6] it was under 50%; in [7] it was under 50%.

For the compound `O[C@H]1CC[C@H](Nc2nccc(-n3nnc4ccccc43)n2)CC1`, the inhibition in experiment [1] was under 50%; in [8] it was under 50%; in experiment [9] it was under 50%; in [2] it was under 50%; in experiment [10], 100%; in experiment [3] it was 74%. Further, the inhibition was 79% in [11]; under 50% in [4]; under 50% in experiment [5]; 100% in experiment [12]; under 50% in [6]; under 50% in experiment [7].

For `CS(=O)(=O)CCCOc1cccc2c1ccn2-c1ccnc(N[C@H]2CC[C@H](C(=O)N3CCC(O)CC3)CC2)n1`, the inhibition in [10] and in experiment [12] was over 85% throughout.

These data come from ChEMBL document CHEMBL2424622, “Development of amino-pyrimidine inhibitors of c-Jun N-terminal kinase (JNK): kinase profiling guided optimization of a 1,2,3-benzotriazole lead” (Bioorg Med Chem Lett, 2013).
